Bioassay records as filed in PubChem BioAssay.
Compounds with a hit are over-represented: about 2.4% of the library has one in this group of screens.
NR2E3 ag-1 = inhibitors of NR2E3-RetCOR corepressor binding, primary screen, NR2E3 agonist project, biochemical, TR-FRET, GST-NR2E3, biotin-RetCOR; Photoreceptor-specific nuclear receptor (Homo sapiens), Q9Y5X4; 1536-well; 320,000 compounds, 0.12% hits; inhibition of corepressor binding, % at 4.78 µM;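 active = percent inhibition above the cutoff of mean plus 3 SD of all tested compounds, set per screening campaign, cut at about 20% in these data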
Target sequence (Q9Y5X4 whole entry, looked up): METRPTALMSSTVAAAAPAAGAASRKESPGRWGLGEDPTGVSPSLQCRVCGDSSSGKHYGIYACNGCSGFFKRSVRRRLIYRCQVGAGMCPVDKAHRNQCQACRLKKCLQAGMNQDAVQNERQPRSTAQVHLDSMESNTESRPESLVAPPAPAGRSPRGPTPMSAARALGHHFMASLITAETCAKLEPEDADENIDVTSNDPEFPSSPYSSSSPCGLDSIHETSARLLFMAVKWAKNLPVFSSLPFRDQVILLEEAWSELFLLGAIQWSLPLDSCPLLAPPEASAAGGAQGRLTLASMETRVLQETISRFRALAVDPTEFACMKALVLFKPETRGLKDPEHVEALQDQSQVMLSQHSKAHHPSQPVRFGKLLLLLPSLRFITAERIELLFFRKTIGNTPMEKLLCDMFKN
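Material: NR2E3–RetCOR corepressor complex | Quantity: 1.35 nM GST-tagged NR2E3 final | Schedule: 5 h at 4 °C | Replication: Singlicate compound wells | Reagent: RetCOR corepressor, biotinylated, 7 nM | Controls: Biotin wells as high control, 0.6% DMSO wells as low control | Signal: TR-FRET, Eu(K)-anti-GST donor, streptavidin-D2 acceptor, ex 340, em 617/671 nm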
MPTP block = mitochondrial permeability transition pore inhibitors, primary screen, biochemical, isolated mouse mitochondria, absorbance. 360,000 compounds, 1.4% hits. inhibition, % at 10 µM. Ca2+ swelling absorbance, 30 min;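 active = inhibition of 50% or more, scaled per plate between neutral and stimulator controls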
Jurkat NFkB inh = inhibitors of induced NF-kB luciferase reporter, primary screen, TCR NF-kB activation inhibitor project, cell-based, luminescence, uHTS. Jurkat, PMA/ionomycin-induced NF-kB luciferase reporter. inhibition, % at 4 µM. 330,000 compounds, 0.53% hits; in the data active = inhibition above about 50%
aDG glyco act = activators of alpha-DG glycosylation, primary screen, uHTS, Pro5-aDG cells, AlphaScreen; alpha-DG glycosylation AlphaScreen (IIH6); 0% Pro5, 100% B10-LARGE cell signal; AID 624168, 2012; activation, % at 10 µM; 360,000 compounds, 0.22% hits;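 active = activation of at least 8% versus controls, or a plate z-score of at least 8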;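 also: Pro5 are CHO cells carrying HIG-tagged alpha-DG that lacks glycosylation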
697 NFkB inh = inhibitors of PMA/ionomycin-induced NF-kB reporter, 697 cells, primary screen, B-cell NF-kB inhibitor project, cell-based, luminescence, uHTS. inhibition, % at 4 µM. 330,000 compounds, 0.33% hits. 697 B-cell NF-kB luciferase reporter, 16 h; in the data active = inhibition above about 35%
NR2E3 ag-2 = NR2E3 agonists in two-hybrid cells, primary screen, cell-based, luminescence, CHO-S, Gal4-NCOR/VP16-NR2E3; luciferase; AID 602229, 2012; inhibition of corepressor binding, % at 3.98 µM; Photoreceptor-specific nuclear receptor (Homo sapiens), Q9Y5X4; 360,000 compounds, 0.35% hits;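 active = inhibition above the mean of all tested compounds plus 3 SD, cut at about 70% in these data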;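 also: higher means lower luciferase signal from less NR2E3 corepressor binding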
Rh123 counter = fluorescence retest of MPTP screen hits in isolated mitochondria, single concentration; membrane potential, Rhodamine 123 fluorescence; 5,000 compounds, 78% hits; inhibition, % at 10 µM; shares compounds with MPTP block; in the data active = inhibition above about 22%
MPTP swell DR = mitochondrial permeability transition pore inhibitors, dose response, biochemical, absorbance, uHTS hits; IC50, µM; AID 651561, 2012; shares compounds with MPTP block; 780 compounds, 58% hits; isolated mitochondria swelling; in the data active = IC50 below about 20 µM
MPTP cs DR = fluorescent counter-screen in isolated mitochondria, dose response, counter-screen for MPTP inhibitor project, biochemical, fluorescence, uHTS hits. shares compounds with MPTP block. isolated mitochondria counterscreen, fluorescence read-out. IC50, µM. 780 compounds, 49% hits. AID 651564, 2012; in the data active = IC50 below about 80 µM
Each line names hits and unclear results; the compound was inactive in the other large screens (follow-up assays come after a bar, where shown).

O=C(NNC(=S)Nc1ccc(Cl)c(Cl)c1)c1cccc([N+](=O)[O-])c1	MPTP block 70.4 | Rh123 counter 52.0
O=[N+]([O-])c1cccc(S(=O)(=O)Nc2ccc(S(=O)(=O)N3CCCC3)cc2)c1	none
CCOC(=O)c1c(NC(=O)CSc2nnc(-c3cccnc3)o2)sc(C(C)=O)c1C	MPTP block 74.9 | Rh123 counter inactive | MPTP swell DR inactive | MPTP cs DR 12.8
Cc1nc2c(OCc3cccc(Cl)c3)cccn2c1N(C)Cc1cccs1	MPTP block 71 (no result: NR2E3 ag-1, Jurkat NFkB inh, 697 NFkB inh) | Rh123 counter 86
CCc1c(C(=O)Nc2cc(C)cc(C)c2)[nH]c(C)c1C(C)=O	MPTP block 78.8 | Rh123 counter 83.5
Cc1cccn2c(=O)c(C(=O)NCCCN3CC(C)CC(C)C3)c(O)nc12 (stereo unspecified)	none
N=c1sccn1CC(=O)Nc1cccc(Oc2ccccc2)c1	MPTP block 92 | Rh123 counter inactive | MPTP swell DR 4.9 | MPTP cs DR inactive
CCCCCCc1cc2cc(C(=O)Nc3cccc(OC)c3)c(=O)oc2cc1O	MPTP block 56 | Rh123 counter 21
C=CCn1c(C)cc(C2=NNC(=NC(C)(C)C)SC2)c1C	MPTP block 101 | Rh123 counter 76
O=C(NCCCN1CCCC1=O)c1ccccc1OCc1ccc(Cl)cc1Cl	none (no result: NR2E3 ag-1)
Clc1ccccc1OCCn1cnc2ccccc21	none
CSc1ccc(CCNC(=O)c2cc(-c3ccccc3)c(N3CCOCC3)s2)cc1	none
COc1ccc([C@H]2CC(=O)C=C(c3ccnc4ccc(Cl)cc34)C2)cc1	MPTP block 89, NR2E3 ag-2 89 | Rh123 counter 99
Cc1cccc(NC(=O)C2CCCN(S(=O)(=O)c3ccc4[nH]c(=O)ccc4c3)C2)c1 (stereo unspecified)	none
COc1ccc(Cl)cc1NC(=O)c1ccco1	MPTP block 80 | Rh123 counter inactive | MPTP swell DR inactive | MPTP cs DR inactive
C[n+]1c2n(c3ccccc31)N=C(c1ccc(Cl)cc1)CS2	none
O=C(NCC(F)(F)F)C1C(=O)Nc2ccccc2C(=O)N1C1CCCC1 (stereo unspecified)	none (no result: NR2E3 ag-1, Jurkat NFkB inh, 697 NFkB inh, NR2E3 ag-2)
Cc1ccc(-c2nc3cc(Cl)ccc3o2)cc1	none
O=C(Nc1ccc(Cl)cc1)Nc1nc(-c2sccc2Br)cs1	none
C[C@H]1c2cccc(O)c2C(O)=C2C(=O)[C@]3(O)C(O)=C(C(N)=O)C(=O)[C@@H](N(C)C)[C@@H]3[C@@H](O)[C@@H]21	MPTP block 79.9 | Rh123 counter inactive
Cc1ccc([C@H]2C(C(=O)O)=C[C@@H](CC3CCCC3)N2S(=O)(=O)c2ccc(C)cc2)cc1	none (no result: NR2E3 ag-1)
CCN(CC(=O)NC(c1ccccc1)c1ccccc1)Cc1nc2ccccc2c(=O)[nH]1	none
O=C(Nc1ccc([N+](=O)[O-])cc1)C(c1ccccc1)c1ccccc1	MPTP block 82.1 (no result: NR2E3 ag-1, Jurkat NFkB inh, 697 NFkB inh) | Rh123 counter 107.8
Cc1cnc(NS(=O)(=O)c2ccccc2)c(C)n1	none
N=C1/C(=C/c2cccs2)C(=O)N=C2SN=C(SCc3ccccc3)N12	MPTP block 86 | Rh123 counter 71
O=C1CSC(=S)N1/N=C/c1cc(Br)c(O)c(Br)c1	MPTP block 83.2 (no result: Jurkat NFkB inh, 697 NFkB inh) | Rh123 counter 66.1
NC1=NC[C@H](c2ccccc2)N1CCCCC1CCCCC1	MPTP block 81.2 | Rh123 counter 37.0
CSc1cccc(NC(=S)NC(=O)CCc2ccccc2)c1	none
CC(=O)c1ccc(NC(=O)c2ccc(S(=O)(=O)N3CCCC3)cc2)cc1	none
Cc1cc(/C=C2/SC(=S)N(c3cccc(C(F)(F)F)c3)C2=O)c(C)n1-c1cccnc1	MPTP block 105, NR2E3 ag-2 88 | Rh123 counter 87
